Test results: ChEMBL document CHEMBL1795327, “Novel 4-phenylpiperidine-2,6-dione derivatives. Ligands for α₁-adrenoceptor subtypes” (Eur J Med Chem, 2011)
Calls of active or inactive are those of the source. The calls are words filed in the database; no cut-off is given here.

How the values were obtained:
[1] = target: T1, Alpha-1A adrenergic receptor (Homo sapiens, UniProt P35348); assay: Displacement of [125I]BE-2254 from human adrenergic alpha1A receptor expressed in HEK293 cells; format: cell-based
T1 sequence (P35348 whole entry): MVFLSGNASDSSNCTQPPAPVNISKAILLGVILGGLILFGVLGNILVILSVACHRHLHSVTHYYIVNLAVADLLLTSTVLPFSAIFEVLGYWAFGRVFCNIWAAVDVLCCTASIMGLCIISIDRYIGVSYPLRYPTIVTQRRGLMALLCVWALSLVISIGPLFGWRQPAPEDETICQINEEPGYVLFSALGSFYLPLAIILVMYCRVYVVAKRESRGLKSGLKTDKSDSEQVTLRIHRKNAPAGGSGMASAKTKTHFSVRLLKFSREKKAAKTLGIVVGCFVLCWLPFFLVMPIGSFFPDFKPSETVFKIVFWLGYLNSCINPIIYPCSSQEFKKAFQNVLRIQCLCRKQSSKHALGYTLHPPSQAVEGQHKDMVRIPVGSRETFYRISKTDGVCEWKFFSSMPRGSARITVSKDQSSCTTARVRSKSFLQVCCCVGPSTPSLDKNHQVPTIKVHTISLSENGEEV
How it was run: (§1)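 Membranes came from HEK293 cells stably expressing human α1A-, α1B- or α1D-AR, selected with geneticin. Cells were washed in PBS pH 7.6, homogenized, and spun at 30,000 × g for 10 min. The radioligand was [125I]BE 2254. Affinities are pKi, given as mean ± SE of three experiments run in duplicate.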

[2] = target: T2, Alpha-1B adrenergic receptor (Homo sapiens, UniProt P35368); assay: Displacement of [125I]BE-2254 from human adrenergic Alpha-1B receptor expressed in HEK293 cells; format: cell-based; how it was run: as §1
T2 sequence (P35368 whole entry): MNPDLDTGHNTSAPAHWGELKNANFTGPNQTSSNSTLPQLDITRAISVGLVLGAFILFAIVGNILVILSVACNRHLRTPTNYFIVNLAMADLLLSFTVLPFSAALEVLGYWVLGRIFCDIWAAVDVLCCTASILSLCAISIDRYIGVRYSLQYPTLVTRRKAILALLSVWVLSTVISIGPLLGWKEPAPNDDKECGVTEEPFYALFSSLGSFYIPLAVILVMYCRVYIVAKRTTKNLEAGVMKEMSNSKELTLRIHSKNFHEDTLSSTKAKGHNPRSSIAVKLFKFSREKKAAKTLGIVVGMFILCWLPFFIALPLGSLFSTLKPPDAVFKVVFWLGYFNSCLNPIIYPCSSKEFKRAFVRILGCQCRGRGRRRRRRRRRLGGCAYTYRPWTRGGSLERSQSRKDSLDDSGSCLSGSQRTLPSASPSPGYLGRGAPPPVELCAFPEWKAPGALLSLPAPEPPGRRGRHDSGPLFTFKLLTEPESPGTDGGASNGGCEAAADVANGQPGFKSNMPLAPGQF

[3] = target: T3, Alpha-1D adrenergic receptor (Homo sapiens, UniProt P25100); assay: Displacement of [125I]BE-2254 from human adrenergic Alpha-1D receptor expressed in HEK293 cells; format: cell-based; how it was run: as §1
T3 sequence (P25100 whole entry): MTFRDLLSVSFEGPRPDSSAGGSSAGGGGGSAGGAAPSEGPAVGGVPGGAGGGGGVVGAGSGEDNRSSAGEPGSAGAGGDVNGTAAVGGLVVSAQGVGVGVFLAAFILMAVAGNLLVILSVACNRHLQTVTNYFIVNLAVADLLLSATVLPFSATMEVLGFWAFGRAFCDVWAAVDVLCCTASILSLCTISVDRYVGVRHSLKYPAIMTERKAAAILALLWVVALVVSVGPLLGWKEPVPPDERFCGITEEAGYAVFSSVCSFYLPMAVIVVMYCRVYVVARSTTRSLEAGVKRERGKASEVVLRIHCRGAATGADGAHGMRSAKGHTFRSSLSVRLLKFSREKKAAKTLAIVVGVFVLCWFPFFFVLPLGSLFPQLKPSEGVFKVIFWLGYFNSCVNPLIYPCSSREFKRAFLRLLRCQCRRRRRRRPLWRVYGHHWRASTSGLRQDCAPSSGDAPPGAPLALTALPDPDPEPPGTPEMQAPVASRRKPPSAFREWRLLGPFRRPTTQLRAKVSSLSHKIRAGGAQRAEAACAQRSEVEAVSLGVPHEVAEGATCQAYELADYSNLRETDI

[4] = target: T1, Alpha-1A adrenergic receptor; assay: Antagonist activity at human adrenergic alpha1A receptor expressed in HEK293 cells assessed as inhibition of norepinephrine-induced [3H]inositol phosphate hydrolysis by scintillation counting; format: functional, cell-based
How it was run: (§2)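 HEK293 cells stably transfected with human α1A-, α1B- or α1D-AR cDNA were prelabelled with myo-[3H]inositol, then given Krebs Ringer bicarbonate buffer with LiCl. Cells were incubated 60 min with or without NE and graded compound concentrations. The reaction was stopped with 20 mM formic acid. [3H]InsPs were isolated by anion exchange and counted by scintillation. Values (±SE) came from concentration-response inhibition curves.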

[5] = target: T2, Alpha-1B adrenergic receptor; assay: Antagonist activity against human cloned adrenergic Alpha-1B receptor expressed in HEK293 cells assessed as inhibition of norepinephrine-induced [3H]inositol phosphate hydrolysis by scintillation counting; format: functional, cell-based; how it was run: as §2
[6] = target: T3, Alpha-1D adrenergic receptor; assay: Antagonist activity against human cloned adrenergic Alpha-1D receptor expressed in HEK293 cells assessed as inhibition of norepinephrine-induced [3H]inositol phosphate hydrolysis by scintillation counting; format: functional, cell-based; how it was run: as §2
[7] = target: T4, Alpha-1A adrenergic receptor (Homo sapiens) (UniProt P35348); assay: Antagonist activity at human adrenergic alpha1A receptor expressed in HEK293 cells assessed as [3H]inositol phosphate formation at 10 uM by scintillation counting; format: functional, cell-based
T4 sequence (whole entry): T1 sequence (P35348 whole entry)
How it was run: (§3)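 Stably transfected HEK293 cells expressing human α1A-, α1B- or α1D-AR were labelled with myo-[3H]inositol and moved to Krebs Ringer bicarbonate buffer containing LiCl. They were incubated 60 min with or without NE, in the presence or absence of test compound. After a formic acid stop and sonication, [3H]InsPs were separated by anion-exchange chromatography and counted by scintillation.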

[8] = target: T5, Alpha-1B adrenergic receptor (Homo sapiens) (UniProt P35368); assay: Antagonist activity at human adrenergic Alpha-1B receptor expressed in HEK293 cells assessed as [3H]inositol phosphate formation at 10 uM by scintillation counting; format: functional, cell-based; how it was run: as §3
T5 sequence (whole entry): T2 sequence (P35368 whole entry)

[9] = target: T6, Alpha-1D adrenergic receptor (Homo sapiens) (UniProt P25100); assay: Antagonist activity at human adrenergic Alpha-1D receptor expressed in HEK293 cells assessed as [3H]inositol phosphate formation at 10 uM by scintillation counting; format: functional, cell-based; how it was run: as §3
T6 sequence (whole entry): T3 sequence (P25100 whole entry)

[10] = target: T2, Alpha-1B adrenergic receptor; assay: Binding affinity to adrenergic Alpha-1B receptor
How it was run: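 Human α1B-adrenoceptor stably expressed in HEK293 cells, transfected with a pRSVICAT vector and selected with geneticin. Membranes were prepared by scraping cells, homogenizing them and centrifuging at 30,000 × g for 10 min. Values are pKi, mean ± SE of three experiments run in duplicate.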

| SMILES | Ki [1] [nM] | Ki [2] [nM] | Ki [3] [nM] | further results |
| --- | --- | --- | --- | --- |
| O=C1CC(c2ccccc2)CC(=O)N1CCCN1CCN(c2ccccc2Cl)CC1 | 47.9 | 112 | 43.7 |  |
| O=C1CC(c2ccc(Cl)cc2)CC(=O)N1CCN1CCN(c2ccccc2Cl)CC1 | 6920 | 10000 | 1510 |  |
| O=C1CC(c2ccc(Cl)cc2)CC(=O)N1CCCN1CCN(c2ccccc2Cl)CC1 | 49 | 135 | 63.1 |  |
| COc1ccc(Cl)cc1N1CCN(CCCN2C(=O)CC(c3ccccc3)CC2=O)CC1 | 191 | 331 | 389 |  |
| COc1ccccc1N1CCN(CCN2C(=O)CC(c3ccccc3)CC2=O)CC1 | 3470 | 7410 | 1320 |  |
| CC(C)(C)c1ccc(N2CCN(CCn3c(=O)[nH]c4c([nH]c5ccccc54)c3=O)CC2)cc1 |  |  |  | pKi ([3]; hek293): 7.7 |
| COc1ccccc1N1CCN(CCCCN2C(=O)CC3(CCc4ccccc43)CC2=O)CC1 | 9.77 | 72.4 | 16.2 | Ki [4]: 10 nM; Ki [5]: 20 nM; Ki [6]: 5.01 nM; Activity [7]: inactive; Activity [8]: inactive; Activity [9]: inactive |
| COc1ccccc1N1CCN(CCCN2C(=O)CC(c3ccccc3)CC2=O)CC1 | 46.8 | 112 | 45.7 |  |
| COc1ccccc1N1CCN(CCCN2C(=O)CC3(CCc4ccccc43)CC2=O)CC1 | 63.1 | 234 | 75.9 |  |
| COc1ccccc1N1CCN(CCCCN2C(=O)CC(c3ccc(Cl)cc3)CC2=O)CC1 | 67.6 | 245 | 72.4 |  |
| COc1ccccc1N1CCN(CCCCN2C(=O)CC(c3ccc([N+](=O)[O-])cc3)CC2=O)CC1 | 20.9 | 209 | 53.7 |  |
| COc1ccc(Cl)cc1N1CCN(CCCN2C(=O)CC(C)(c3ccccc3)CC2=O)CC1 | 34.7 | 195 | 97.7 |  |
| O=C1CC(c2ccccc2)CC(=O)N1CCN1CCN(c2ccccc2Cl)CC1 | 3240 | 2240 | 631 |  |
| COc1ccccc1N1CCN(CCCN2C(=O)CC(C)(c3ccccc3)CC2=O)CC1 | 10.2 | 129 | 51.3 |  |
| COc1ccccc1N1CCN(CCCCN2C(=O)CC(c3ccccc3)CC2=O)CC1 | 1.82 | 24 | 15.8 | Ki [4]: 2.51 nM; Ki [5]: 3.98 nM; Ki [6]: 2 nM; Activity [7]: inactive; Activity [8]: inactive; Activity [9]: inactive |
| COc1ccccc1N1CCN(CCN2C(=O)CC3(CCc4ccccc43)CC2=O)CC1 | 3390 | 5010 | 912 |  |
| COc1ccccc1N1CCN(CCn2c(=O)[nH]c3c([nH]c4ccccc43)c2=O)CC1 |  |  |  | pKi ([1]; hek293): 9.57 |
| COc1ccccc1N1CCN(CCCN2C(=O)CC(c3ccc([N+](=O)[O-])cc3)CC2=O)CC1 | 14.1 | 129 | 67.6 |  |
| COc1ccc(Cl)cc1N1CCN(CCCCN2C(=O)CC(C)(c3ccccc3)CC2=O)CC1 | 95.5 | 151 | 77.6 |  |
| COc1ccc(Cl)cc1N1CCN(CCCCN2C(=O)CC(c3ccccc3)CC2=O)CC1 | 36.3 | 107 | 38.9 |  |
| COc1ccccc1N1CCN(CCN2C(=O)CC(c3ccc(Cl)cc3)CC2=O)CC1 | 1700 | 112 | 692 |  |
| COc1ccccc1N1CCN(CCCCCN2C(=O)CC(c3ccccc3)CC2=O)CC1 | 21.9 | 97.7 | 30.9 |  |
| O=C1CC(c2ccccc2)CC(=O)N1CCCCN1CCN(c2ccccc2Cl)CC1 | 15.8 | 30.2 | 33.9 |  |
| COc1ccccc1N1CCN(CCN2C(=O)CC3(CCCC3)CC2=O)CC1 |  |  |  | Ki [10]: 50.1 nM |
| COc1ccccc1N1CCN(CCCN2C(=O)CC(c3ccc(Cl)cc3)CC2=O)CC1 | 28.2 | 126 | 69.2 |  |
| COc1ccccc1N1CCN(CCCCN2C(=O)CC(C)(c3ccccc3)CC2=O)CC1 | 22.4 | 56.2 | 14.5 | Ki [4]: 31.6 nM; Ki [5]: 7.94 nM; Ki [6]: 0.501 nM; Activity [7]: inactive; Activity [8]: inactive; Activity [9]: inactive |
